Data: ChEMBL document CHEMBL1125254, “Allosteric modifiers of hemoglobin. 2. Crystallographically determined binding sites and hydrophobic binding/interaction analysis of novel hemoglobin oxygen effectors” (J Med Chem, 1991)

Assay: Allosteric activity evaluated as the ratio of the oxygen pressure in mmHg between hemoglobin-compound and compound-free hemoglobin (control) solution at which 50% oxygen saturation's are respectively attained.
Summary of the method: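 Oxygen equilibrium of human hemoglobin solutions at 2.7 mM Hb with compound at 10 mM, in 50 mM HEPES pH 7.4. P50 ratios are averaged, with standard deviations reported.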

P50d/P50c | SMILES
3.17 | CC(C)(Oc1ccc(CC(=O)Nc2cc(Cl)c(Cl)c(Cl)c2)cc1)C(=O)O
1.74 | CC(C)(Oc1ccc(CCNC(=O)c2ccc(Cl)cc2)cc1)C(=O)O
2.58 | CC(C)(Oc1ccc(CNC(=O)c2ccc(Cl)cc2)cc1)C(=O)O
2.13 | CC(C)(Oc1ccc(CNC(=O)c2cc(Cl)c(Cl)c(Cl)c2)cc1)C(=O)O
2.57 | CC(C)(Oc1ccc(NC(=O)Nc2cc(Cl)c(Cl)c(Cl)c2)cc1)C(=O)O
2.48 | CC(C)(Oc1ccc(CNC(=O)c2cc(Cl)cc(Cl)c2)cc1)C(=O)O
1.77 | CC(C)(Oc1ccc(NC(=O)Nc2ccc(Cl)c(Cl)c2)cc1)C(=O)O
3.62 | CC(C)(Oc1ccc(NC(=O)Nc2cc(Cl)cc(Cl)c2)cc1)C(=O)O
2.79 | CC(C)(Oc1ccc(CC(=O)Nc2ccc(Cl)cc2)cc1)C(=O)O
4.32 | CC(C)(Oc1ccc(CC(=O)Nc2cc(Cl)cc(Cl)c2)cc1)C(=O)O
